Laboratory results reported in ChEMBL document CHEMBL1649465, “In vitro activity of ceftaroline alone and in combination against clinical isolates of resistant gram-negative pathogens, including beta-lactamase-producing Enterobacteriaceae and Pseudomonas aeruginosa” (2009).
≈ marks a conversion by molar mass, not a printed value. Calls of active or inactive are those of the source. No cut-off for these calls is given here.

Tests used:
[1] = system: Pseudomonas aeruginosa; assay: Bactericidal activity against Pseudomonas aeruginosa isolate 1019 at 1/4 times MIC after 24 hrs by time kill analysis; assay type: functional, organism-based
Method in brief: (§1)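 Duplicate 24-h time-kill of the drug combination, each agent at one-fourth its MIC. […] Counts were taken by spiral plating after dilution in cold saline.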

[2] = system: Escherichia coli; assay: Bactericidal activity against Escherichia coli isolate 5411 at 1/4 times MIC after 24 hrs by time kill analysis; assay type: functional, organism-based
Method in brief: (§2)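 Duplicate time-kill assays in 2-ml cultures of Mg/Ca-supplemented Mueller-Hinton broth. […] Samples taken at 0, 1, 2, 4, 8 and 24 h, serially diluted in cold 0.9% NaCl and spiral-plated for colony counts. Detection limit 2 log10 CFU/ml. Reported as decrease in log10 CFU/ml (mean ± SD).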

[3] = system: Klebsiella pneumoniae; assay: Antimicrobial activity against Klebsiella pneumoniae isolate 5427 by broth microdilution method; assay type: functional
[4] = system: Klebsiella pneumoniae; assay: Bactericidal activity against Klebsiella pneumoniae isolate 5427 at 1/4 times MIC after 24 hrs by time kill analysis; assay type: functional, organism-based; method in brief: as §2
[5] = system: Pseudomonas aeruginosa; assay: Bactericidal activity against Pseudomonas aeruginosa isolate 1037 at 1/4 times MIC after 24 hrs by time kill analysis; assay type: functional, organism-based; method in brief: as §1
[6] = system: Escherichia coli; assay: Bactericidal activity against Escherichia coli isolate 5401 at 1/4 times MIC after 24 hrs by time kill analysis; assay type: functional, organism-based; method in brief: as §2
[7] = system: Klebsiella pneumoniae; assay: Bactericidal activity against Klebsiella pneumoniae isolate 5436 at 1/4 times MIC after 24 hrs by time kill analysis; assay type: functional, organism-based; method in brief: as §1
[8] = system: Escherichia coli; assay: Antimicrobial activity against ESBL-producing Escherichia coli by broth microdilution method; assay type: functional
[9] = system: Escherichia coli; assay: Antimicrobial activity against Escherichia coli isolate 5401 by broth microdilution method; assay type: functional
[10] = system: Pseudomonas aeruginosa; assay: Bactericidal activity against Pseudomonas aeruginosa isolate 956 at 1/4 times MIC after 24 hrs by time kill analysis; assay type: functional, organism-based; method in brief: as §1
[11] = system: Pseudomonas aeruginosa; assay: Bactericidal activity against Pseudomonas aeruginosa isolate 796 at 1/4 times MIC after 24 hrs by time kill analysis; assay type: functional, organism-based; method in brief: as §1
[12] = system: Pseudomonas aeruginosa; assay: Antimicrobial activity against Pseudomonas aeruginosa isolate 796 by broth microdilution method; assay type: functional
[13] = system: Enterobacter cloacae; assay: Antimicrobial activity against Enterobacter cloacae isolate 4073 by broth microdilution method; assay type: functional
[14] = system: Pseudomonas aeruginosa; assay: Antimicrobial activity against Pseudomonas aeruginosa isolate 956 by broth microdilution method; assay type: functional
[15] = system: Klebsiella pneumoniae; assay: Antimicrobial activity against Klebsiella pneumoniae isolate 5436 by broth microdilution method; assay type: functional
[16] = system: Pseudomonas aeruginosa; assay: Antimicrobial activity against Pseudomonas aeruginosa isolate 1037 by broth microdilution method; assay type: functional
[17] = system: Pseudomonas aeruginosa; assay: Antimicrobial activity against Pseudomonas aeruginosa by broth microdilution method; assay type: functional
[18] = system: Klebsiella pneumoniae; assay: Antimicrobial activity against ESBL-producing Klebsiella pneumoniae by broth microdilution method; assay type: functional
[19] = system: Escherichia coli; assay: Antimicrobial activity against Escherichia coli isolate 5411 by broth microdilution method; assay type: functional
[20] = system: Enterobacter cloacae; assay: Antimicrobial activity against […] Enterobacter cloacae by broth microdilution method; assay type: functional
[21] = system: Enterobacter cloacae; assay: Antimicrobial activity against Enterobacter cloacae isolate 5420 by broth microdilution method; assay type: functional
[22] = system: Pseudomonas aeruginosa; assay: Antimicrobial activity against Pseudomonas aeruginosa isolate 1019 by broth microdilution method; assay type: functional

SMILES | inhibition [1] | inhibition [2] | MBC [3] [µg/mL] | MIC [3] [µg/mL] | inhibition [4] | inhibition [5] | inhibition [6] | inhibition [7] | MBC [8] [µg/mL] | MBC [9] [µg/mL] | MIC [9] [µg/mL] | inhibition [10] | inhibition [11] | MIC [12] [µg/mL] | MIC [14] [µg/mL] | MIC [15] [µg/mL] | MBC [18] [µg/mL] | MIC [18] [µg/mL] | MBC [19] [µg/mL] | MIC [19] [µg/mL] | also measured
CO/N=C(\C(=O)N[C@@H]1C(=O)N2C(C(=O)[O-])=C(C[N+]3(C)CCCC3)CS[C@H]12)c1csc(N)n1 | inactive | inactive | 1 (≈ 2.08 µM) | 0.5 (≈ 1.04 µM) | inactive | inactive | inactive | inactive | 0.25 (≈ 0.52 µM) | 4 (≈ 8.32 µM) | 4 (≈ 8.32 µM) | inactive | inactive | 8 (≈ 16.6 µM) |  |  |  |  |  |  | 
NCC[C@H](O)C(=O)N[C@@H]1C[C@H](N)[C@@H](O[C@H]2O[C@H](CN)[C@@H](O)[C@H](O)[C@H]2O)[C@H](O)[C@H]1O[C@H]1O[C@H](CO)[C@@H](O)[C@H](N)[C@H]1O [AMIKACIN] | inactive | inactive | 2 (≈ 3.42 µM) | 2 (≈ 3.42 µM) | inactive | inactive | inactive | inactive | 4 (≈ 6.83 µM) | 4 (≈ 6.83 µM) | 2 (≈ 3.42 µM) | inactive | inactive | 16 (≈ 27.3 µM) | 4 (≈ 6.83 µM) | 1 (≈ 1.71 µM) | 1 (≈ 1.71 µM) | 1 (≈ 1.71 µM) | 16 (≈ 27.3 µM) | 8 (≈ 13.7 µM) | MBC [13]: 8 µg/mL (≈ 13.7 µM); MIC [13]: 1 µg/mL (≈ 1.71 µM); MBC [14]: 64 µg/mL (≈ 109 µM); MBC [15]: 2 µg/mL (≈ 3.42 µM); MBC [16]: 4 µg/mL (≈ 6.83 µM); MIC [16]: 2 µg/mL (≈ 3.42 µM); MBC [17]: 2 µg/mL (≈ 3.42 µM); MIC [17]: 2 µg/mL (≈ 3.42 µM); MIC [8]: 1 µg/mL (≈ 1.71 µM); MBC [20]: 1 µg/mL (≈ 1.71 µM); MIC [20]: 0.5 µg/mL (≈ 0.854 µM); MBC [21]: 2 µg/mL (≈ 3.42 µM); MIC [21]: 1 µg/mL (≈ 1.71 µM); MBC [22]: 4 µg/mL (≈ 6.83 µM); MIC [22]: 4 µg/mL (≈ 6.83 µM); MBC [12]: 32 µg/mL (≈ 54.6 µM)
C[C@H]1[C@H](NC(=O)/C(=N\OC(C)(C)C(=O)O)c2csc(N)n2)C(=O)N1S(=O)(=O)O [AZTREONAM] | inactive | inactive | 1 (≈ 2.3 µM) | 0.5 (≈ 1.15 µM) | inactive | inactive | inactive | inactive | > 0.125 | 0.25 (≈ 0.574 µM) | 0.25 (≈ 0.574 µM) | inactive | inactive |  | 8 (≈ 18.4 µM) | 64 (≈ 147 µM) | > 0.5 | > 0.25 | 32 (≈ 73.5 µM) | 8 (≈ 18.4 µM) | MIC [8]: > 0.125 µg/mL
C[C@H]1COc2c(N3CCN(C)CC3)c(F)cc3c(=O)c(C(=O)O)cn1c23.C[C@H]1COc2c(N3CCN(C)CC3)c(F)cc3c(=O)c(C(=O)O)cn1c23.O [LEVOFLOXACIN] | inactive | inactive | 2 | 0.25 | inactive | inactive | inactive | inactive | 0.06 | 32 | 32 | inactive | inactive |  | 0.5 | 4 | > 0.25 | > 0.25 | 16 | 8 | MBC [13]: 0.06 µg/mL; MIC [13]: 0.06 µg/mL; MBC [14]: 1 µg/mL; MBC [15]: 4 µg/mL; MBC [16]: 0.5 µg/mL; MIC [16]: 0.25 µg/mL; MBC [17]: 0.5 µg/mL; MIC [17]: 0.25 µg/mL; MBC [20]: 0.03 µg/mL; MIC [20]: 0.03 µg/mL; MBC [21]: 0.06 µg/mL; MIC [21]: 0.06 µg/mL; MBC [22]: 1 µg/mL; MIC [22]: 0.5 µg/mL; MBC [12]: 2 µg/mL
C[C@@H](O)[C@H]1C(=O)N2C(C(=O)O)=C(S[C@@H]3CN[C@H](C(=O)N(C)C)C3)[C@H](C)[C@H]12 [MEROPENEM] | inactive | inactive | 16 (≈ 41.7 µM) | 4 (≈ 10.4 µM) | inactive | inactive | inactive | inactive | 0.06 (≈ 0.156 µM) | 0.06 (≈ 0.156 µM) | 0.06 (≈ 0.156 µM) | inactive | inactive | 1 (≈ 2.61 µM) | 0.25 (≈ 0.652 µM) | 0.06 (≈ 0.156 µM) | 0.06 (≈ 0.156 µM) | 0.03 (≈ 0.0782 µM) | 0.06 (≈ 0.156 µM) | 0.06 (≈ 0.156 µM) | MBC [13]: 0.5 µg/mL (≈ 1.3 µM); MIC [13]: 0.25 µg/mL (≈ 0.652 µM); MBC [14]: 2 µg/mL (≈ 5.22 µM); MBC [15]: 0.06 µg/mL (≈ 0.156 µM); MBC [16]: 1 µg/mL (≈ 2.61 µM); MIC [16]: 0.5 µg/mL (≈ 1.3 µM); MBC [17]: 0.125 µg/mL (≈ 0.326 µM); MIC [17]: 0.125 µg/mL (≈ 0.326 µM); MIC [8]: 0.03 µg/mL (≈ 0.0782 µM); MBC [20]: 0.03 µg/mL (≈ 0.0782 µM); MIC [20]: 0.03 µg/mL (≈ 0.0782 µM); MBC [21]: 0.125 µg/mL (≈ 0.326 µM); MIC [21]: 0.125 µg/mL (≈ 0.326 µM); MBC [22]: 2 µg/mL (≈ 5.22 µM); MIC [22]: 1 µg/mL (≈ 2.61 µM); MBC [12]: 2 µg/mL (≈ 5.22 µM)
CN(C)c1cc(NC(=O)CNC(C)(C)C)c(O)c2c1C[C@H]1C[C@H]3[C@H](N(C)C)C(O)=C(C(N)=O)C(=O)[C@@]3(O)C(O)=C1C2=O [TIGECYCLINE] | inactive | inactive | 2 (≈ 3.41 µM) | 0.5 (≈ 0.854 µM) | inactive | inactive | inactive | inactive | 0.06 (≈ 0.102 µM) | 1 (≈ 1.71 µM) | 0.5 (≈ 0.854 µM) | inactive | inactive | 32 (≈ 54.6 µM) | 16 (≈ 27.3 µM) | 0.125 (≈ 0.213 µM) | 0.5 (≈ 0.854 µM) | 0.125 (≈ 0.213 µM) | 0.5 (≈ 0.854 µM) | 0.125 (≈ 0.213 µM) | MBC [13]: 2 µg/mL (≈ 3.41 µM); MIC [13]: 0.5 µg/mL (≈ 0.854 µM); MBC [14]: 128 µg/mL (≈ 219 µM); MBC [15]: 1 µg/mL (≈ 1.71 µM); MBC [16]: 32 µg/mL (≈ 54.6 µM); MIC [16]: 8 µg/mL (≈ 13.7 µM); MBC [17]: 8 µg/mL (≈ 13.7 µM); MIC [17]: 2 µg/mL (≈ 3.41 µM); MIC [8]: 0.06 µg/mL (≈ 0.102 µM); MBC [20]: 0.5 µg/mL (≈ 0.854 µM); MIC [20]: 0.25 µg/mL (≈ 0.427 µM); MBC [21]: 2 µg/mL (≈ 3.41 µM); MIC [21]: 0.5 µg/mL (≈ 0.854 µM); MBC [22]: 8 µg/mL (≈ 13.7 µM); MIC [22]: 2 µg/mL (≈ 3.41 µM); MBC [12]: 32 µg/mL (≈ 54.6 µM)
